# A selection: hits, their analogues and other compounds. The true share with any hit is near 2.1%.
# MIN6 prolif – MIN6 beta-cell proliferation induction | MIN6 cells proliferation, ATPlite luminescence, 48 h; cells starved in 0.2% serum; 100% = growth in 10% serum | proliferation, % at 10 µM | 330,000 tested, 0.29% active | AID 2380;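 active = compounds whose signal lies at least 3.5 SD above the mean of all wells on their plate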;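 also: 0% = DMSO-treated cells in low-serum medium and 100% = 10% serum control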
# CRFR2-BP ag – CRF-BP/CRF-R2 complex agonism; HEK293 CRF-R2/CRF-BP, calcium dye fluorescence (FLIPR); percent of saturating CRF peptide response; activation, % at 13.2 µM; 350,000 tested, 0.46% active; AID 588473;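 active = activation of at least 50%, plus an integration ratio under a set limit after plate pattern correction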;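 also: plate controls were neutral control wells without compound for no effect and CRF at EC100 for full effect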
# UCH37 inh – human UCH37 deubiquitinating enzyme inhibition; Q9Y5K5; purified proteasome/UCH37, Ub-AMC cleavage fluorescence; inhibition, % (test concentration not listed); 330,000 tested, 0.33% active;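 active = mean inhibition over replicate wells above about 20%, limit read from the data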;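 also: 0% = compound-free wells with enzyme and 100% = wells lacking proteasome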
# Target sequence (Q9Y5K5 whole entry, looked up): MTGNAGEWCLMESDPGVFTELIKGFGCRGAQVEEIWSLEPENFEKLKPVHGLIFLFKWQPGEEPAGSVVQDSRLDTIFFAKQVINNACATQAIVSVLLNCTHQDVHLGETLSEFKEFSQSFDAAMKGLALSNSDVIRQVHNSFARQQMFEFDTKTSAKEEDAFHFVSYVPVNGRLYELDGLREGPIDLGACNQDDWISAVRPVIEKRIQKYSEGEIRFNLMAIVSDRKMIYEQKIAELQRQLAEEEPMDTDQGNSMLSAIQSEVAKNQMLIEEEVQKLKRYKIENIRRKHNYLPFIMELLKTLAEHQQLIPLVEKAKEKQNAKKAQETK
#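 Assay system: Proteasome-bound UCH37. Buffer or medium: pH 7.4 Tris-HCl (50 mM) with ovalbumin, ATP-MgCl2, DTT. Incubation: 30 min preincubation with enzyme, 25 min cleavage at room temperature. Measured by: fluorescence, ex 355 nm, em 460 nm. Read-out basis: percent inhibition. Control set: wells without proteasome as full block, compound-free enzyme plus substrate as uninhibited.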
# H9c2 protect – modulators protecting cardiomyocytes from myocardial damage; 360,000 tested, 0.63% active; AID 588492; H9c2 cardiomyocytes, H2O2 injury protection, ATPLite, 2 h; protection from H2O2 cell death, % at 20 µM;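 active = compounds giving at least 50% protection of heart cells from peroxide-induced death in the single-dose screen, raw or plate-pattern-corrected value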;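 also: 0% = DMSO wells with peroxide and 100% = DMSO wells without peroxide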
# iPSC survival up – hiPSC single-cell survival enhancement; ATPlite luminescence; 100% = ROCK inhibitor wells, 0% = DMSO; AID 602274; 360,000 tested, 0.044% active; survival enhancement, % at 20 µM; in the data active = survival enhancement above about 18%;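 also: cells exposed to compounds for 16 hours before the ATP read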
# CRFBP-R2 block – blocks CRF-induced signaling of the CRF-BP/CRF-R2 complex; AID 588475; inhibition, % at 11.8 µM; 350,000 tested, 0.59% active; HEK293 CRF-R2/CRF-BP, CRF-induced calcium fluorescence;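 active = inhibition of the ligand-induced calcium signal above about 50% at the single tested concentration, limit read from the data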
# Starred values were filed as active, the others as inactive; · = no result given.
SMILES,MIN6 prolif,CRFR2-BP ag,UCH37 inh,H9c2 protect,iPSC survival up,CRFBP-R2 block
Cc1cc(C)nc(N=c2ssnc2Cl)c1,·,·,2,·,·,·
CCCNC(=O)Cn1c(=O)/c(=C/c2ccc(-c3ccc([N+](=O)[O-])cc3)o2)s/c1=C\C(=O)C(C)(C)C,·,165*,13,46,2,-93
CC(=NNC(=O)CSCc1ccc([N+](=O)[O-])cc1)c1ccccc1O,·,·,-2,·,·,·
O=C(CCc1nc2ccccc2c(=O)[nH]1)N1CCN(S(=O)(=O)c2ccc(F)cc2)CC1,2,1,4,86*,1,-6
CCN(c1ccccc1)S(=O)(=O)c1cc(NC(=O)Nc2ccccc2C#N)ccc1Cl,-2,9,-3,-4,2,-7
O=P(c1ccccc1)(c1ccccc1)c1cc(S(=O)(=O)O)ccc1O,-3,115*,0,1,1,-73
CC(ON=Cc1ccccc1OC(F)F)C(=O)Nc1cccc(S(=O)(=O)N2CCOCC2)c1 (stereo not drawn),·,·,-1,·,·,·
COc1cc(/C=N/NC(=O)c2ccccc2O)ccc1OCC(=O)Nc1ccccc1,-4,-1,·,78*,0,13
NC(=NN=Cc1cccc(O)c1)c1nonc1N,·,·,7,·,·,·
Fc1ccccc1Nc1nc2ccccc2n2nnnc12,2,2,3,47,-2,-2
COc1ccc(C(=O)C(C#N)=NNc2ccccc2[N+](=O)[O-])cc1,·,·,6,·,·,·
Cc1ccc(Nc2ccc(C(=O)O)cc2N)cc1,-1,-4,-7,·,·,56*
CC(C)N1CCN(Cc2nc(-c3ccccc3)cs2)CC1CCO (stereo not drawn),4,-3,4,-3,-2,82*
COc1cc(C=NNS(=O)(=O)c2ccc(C(C)(C)C)cc2)cc([N+](=O)[O-])c1O,·,·,4,·,·,·
COc1cc(OC)cc(-c2sc3ccc(OC)cc3c2C#CCO)c1,-6,-1,·,-7,2,-8
COc1ccc(C2Nc3ccc(Br)cc3C(c3ccccc3)N2CC(=O)O)cc1 (stereo not drawn),0,-6,3,-10,0,87*
O=C(NN=Cc1ccncc1)c1ccccc1,·,·,31*,·,·,·
C=CCc1cccc2cc(C(=O)Nc3ccc(S(=O)(=O)Nc4nnc(CC)s4)cc3)c(=O)oc12,·,-1,9,-10,-1,61*
Cc1ccc(S(=O)(=O)N[C@H](C(=O)Oc2ccc3c(C(F)(F)F)cc(=O)oc3c2)c2ccccc2)cc1,-1,69*,·,5,-3,-20
CNc1nc(-c2c(C)[nH]c3ccc(OC)cc23)cs1,-1,8,3,4,0,88*
Cc1nc(N2CCN(C(=O)c3ccco3)CC2)c2oc3ccccc3c2n1,1,-2,0,15,0,19
O=C(NN=Cc1cc2ccccc2nc1Cl)/C(=C/c1cccs1)NC(=O)c1ccccc1,·,·,-5,·,·,·
Cn1c(=O)c2c(ncn2CC(=O)OCC(=O)NCc2ccc(Cl)cc2)n(C)c1=O,0,-1,2,8,0,-6
CC(CC(=O)Nc1ccc2c(c1)OCCO2)=NNC(=O)COc1ccc(C)cc1,·,·,1,·,·,·
O=C1c2ccccc2C(=O)N1CCCCSc1nc2ccccc2c(=O)n1CCCN1CCOCC1,5,-1,3,59*,0,-61
O=C(CCC1CCCC1)N1CCN(C(=O)C2CC2)CC1,-2,0,1,3,0,3
COc1ccccc1CN(C)C(=O)c1cc(-c2cc(OC)c(OC)c(OC)c2)nc2ccccc12,-2,0,-154,50*,0,-13
O=C1Nc2cc(Br)ccc2C1(O)c1ccccc1O (stereo not drawn),-2,6,3,-2,-1,9
Nc1nc(Nc2ccccc2Cl)cc(=O)[nH]1,0,0,5,-2,0,100*
